From ChEMBL document CHEMBL3244138, “New antiarrhythmic agents. 3. Primary beta-amino anilides” (J Med Chem, 1979) come the findings set out here.

Usually ED50 stands for the dose at which the effect has come halfway, by size or by number of responders. One may read the bioavailability as dose-corrected exposure relative to a reference, in per cent.

The source made the active and inactive calls. No cut-off for these calls is given here.

Data set [1] has as its system Mus musculus. Nature of the data set: Toxicity in mouse assessed as ataxia at 100 mg/kg, sc measured up to 20 mins. It counts as organism-based. Set-up: dose 100 mg/kg, route subcutaneous. The conditions noted are these: in vivo. In outline: (§1)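 Preliminary screen: drug dissolved in 0.9% saline and given subcutaneously at 100 mg/kg to groups of 10 mice. Animals were watched for 20 min for ataxia, convulsions, loss of righting reflex or death. Each sign was recorded as the number of animals affected out of 10 tested.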

In data set [2] the test system is Mus musculus. Description: Toxicity in mouse assessed as convulsion at 100 mg/kg, sc measured up to 20 mins. It counts as organism-based. Also noted: dose 100 mg/kg, route subcutaneous. The settings on record: in vivo. The essentials: as §1
Data set [3] relates to Mus musculus. Description: Toxicity in mouse assessed as loss of righting reflex at 100 mg/kg, sc measured up to 20 mins. Set-up: dose 100 mg/kg, route subcutaneous. The conditions noted are these: in vivo. It counts as organism-based. The essentials: as §1
Data set [4] deals with Mus musculus. Description: Toxicity in mouse assessed as mortality at 100 mg/kg, sc measured up to 20 mins. It counts as organism-based. Also noted: dose 100 mg/kg, route subcutaneous. The settings on record: in vivo. In outline: as §1
For data set [5], the system named is Mus musculus. Description: Antiarrhythmic activity in sc dosed mouse assessed as protection against chloroform-induced fibrillation. The settings on record: Heart. It counts as functional. The essentials: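 Mice (10 per dose) got at least three sc doses in 0.9% saline, chosen for low to high protection. After 20 min, chloroform vapour was given until respiration stopped, then fibrillation versus coordinated ventricular contraction was scored visually.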

The subject of data set [6] is Mus musculus. Nature of the data set: Ratio of lidocaine ED50 to compound ED50 for antiarrhythmic activity sc dosed mouse assessed as protection against chloroform-induced fibrillation. It counts as functional, Heart.
Data set [7] deals with Canis familiaris. Nature of the data set: Antiarrhythmic activity in left anterior descending coronary artery ligated myocardial infarction model of dog assessed as clearing value of ventricular ectopic beats at 0.5 mg/kg/min, iv. It is filed as functional, Canis lupus familiaris, Heart. The essentials:
(§2)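 Dogs with myocardial infarction from two-step ligation of the left anterior descending coronary artery were studied the day after ligation and given a drug infusion. Control percent ventricular ectopic beats, ventricular rate (beats/min) and mean arterial pressure (mmHg) were taken before infusion. Clearing values and dose were taken at the time of lowest ectopic-beat incidence; results are means and SD of 3–14 experiments.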

Data set [8] concerns Canis familiaris. Description: Antiarrhythmic activity in left anterior descending coronary artery ligated myocardial infarction model of dog assessed as clearing value of ventricular rate at 0.5 mg/kg/min, iv. It counts as functional, Canis lupus familiaris, Heart. In outline:
as §2

The test system of data set [9] is Canis familiaris. Nature of the data set: Antiarrhythmic activity in left anterior descending coronary artery ligated myocardial infarction model of dog assessed as mean arterial blood pressure at 0.5 mg/kg/min, iv. It is filed as functional, Canis lupus familiaris. In outline: as §2
Data set [10] deals with Canis familiaris. Nature of the data set: Antiarrhythmic activity in iv dosed left anterior descending coronary artery ligated myocardial infarction model of dog assessed as dose required for reduction of ectopic beats to <= 5%. It counts as functional, Canis lupus familiaris, Heart. In outline:
as §2

The test system of data set [11] is Canis familiaris. Nature of the data set: Toxicity in iv dosed left anterior descending coronary artery ligated myocardial infarction model of dog assessed as dose required to cause convulsion. It counts as organism-based, Canis lupus familiaris. The conditions noted are these: in vivo.
For data set [12], the system named is Canis familiaris. Description: Cardiovascular toxicity in iv dosed left anterior descending coronary artery ligated myocardial infarction model of dog. It counts as organism-based, Canis lupus familiaris. The conditions noted are these: in vivo.
For data set [13], the system named is Canis familiaris. Description: Toxicity in iv dosed left anterior descending coronary artery ligated myocardial infarction model of dog at 0.20 mmol/kg, iv. It is filed as organism-based, Canis lupus familiaris. The conditions noted are these: in vivo.
The test system of data set [14] is Canis familiaris. Nature of the data set: Toxicity in iv dosed left anterior descending coronary artery ligated myocardial infarction model of dog at 0.25 mmol/kg, iv. It counts as organism-based, Canis lupus familiaris. The settings on record: in vivo.
Data set [15] has as its system Mus musculus. Nature of the data set: Antiarrhythmic activity in mouse assessed as protection against chloroform-induced fibrillation at 100 mg/kg, sc. It is filed as functional, organism-based. Also noted: dose 100 mg/kg. The settings on record: Heart. The essentials:
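Preliminary screen: single 100 mg/kg sc dose in 0.9% saline to 10 mice. After 20 min, each mouse was held in chloroform-saturated air until respiration ceased, and the thorax was opened at once. A mouse counted as protected if ventricular contractions were coordinated rather than fibrillating. Read-out is the number protected of 10.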

In data set [16] the test system is Mus musculus. Nature of the data set: Toxicity in mouse assessed as ataxia at 200 mg/kg, sc measured up to 20 mins. It counts as organism-based. Also noted: dose 200 mg/kg, route subcutaneous. The conditions noted are these: in vivo. In outline:
(§3)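 Mice (10 per dose) received drug sc in 0.9% saline and were watched for 20 min for ataxia, convulsions, loss of righting reflex and death, before chloroform exposure. Read-out is the number affected of 10 tested.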

For data set [17], the system named is Mus musculus. Nature of the data set: Toxicity in mouse assessed as loss of righting reflex at 200 mg/kg, sc measured up to 20 mins. It is filed as organism-based. Set-up: dose 200 mg/kg, route subcutaneous. The conditions noted are these: in vivo. In outline: as §3
The test system of data set [18] is Canis familiaris. Description: Toxicity in left anterior descending coronary artery ligated myocardial infarction model of dog at […], iv. It is filed as organism-based, Canis lupus familiaris. The conditions noted are these: in vivo.
In data set [19] the test system is Canis familiaris. Description: Toxicity in iv dosed left anterior descending coronary artery ligated myocardial infarction model of dog assessed as dose required to cause toxic effect. It is filed as organism-based, Canis lupus familiaris. The conditions noted are these: in vivo.
A short description of data set [20]: Oral bioavailability in dog. The conditions noted are these: in vivo. It counts as ADME, organism-based, Canis lupus familiaris.
Data set [21] relates to Canis familiaris. Description: Toxicity in iv dosed left anterior descending coronary artery ligated myocardial infarction model of dog assessed as dose required to cause death. It is filed as organism-based, Canis lupus familiaris. The settings on record: in vivo. The essentials: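 Baseline ectopic beats, ventricular rate and mean arterial pressure were recorded before drug infusion. Infusion was stopped at a toxic level, and the cumulative dose in mmol/kg causing death was recorded.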

Regarding `CCc1cccc(C)c1NC(=O)CCN.Cl`, the Activity entry with Mus musculus [1], in the data set on Mus musculus [2], in the data set with Mus musculus [3] and in the data set with Mus musculus [4] was “Non-toxic” in each case. Also, in the data set with Mus musculus [5], the 50% effective dose (ED50) was determined as 1990 µmol/kg. Moreover, the “Ratio ED50” value with Mus musculus [6] is on record as 0.1.

For the molecule `CCN(CC)CCC(=O)Nc1c(C)cccc1C`, the Activity entry in the data set on Mus musculus [1] is listed as “Toxic”; in the data set with Mus musculus [3], “Non-toxic”; with Mus musculus [4], “Non-toxic”; with Canis familiaris [7], 15%; in the data set on Canis familiaris [8] it was 132 bpm; in the data set on Canis familiaris [9] it was 115 mmHg. The Activity in the data set on Canis familiaris [10] was 0.01 mmol/kg; in the data set with Canis familiaris [11], 0.04 mmol/kg; in the data set on Canis familiaris [12], “Toxic”; in the data set with Canis familiaris [13], “Toxic”; in the data set on Canis familiaris [14] it was “Toxic”. For the same molecule, in the data set on Mus musculus [5], the median effective dose (ED50) came out at 280 µmol/kg. Besides, the “Ratio ED50” value in the data set on Mus musculus [6] stood at 0.9.

Turning to `Cc1cccc(C)c1N(C)C(=O)CCN.Cl.O`, the outcome with Mus musculus [15] was inactive. Further, the Activity entry is reported as “Non-toxic” in the data set on Mus musculus [1]; “Non-toxic” with Mus musculus [2]; “Non-toxic” in the data set with Mus musculus [3]; “Non-toxic” in the data set on Mus musculus [4]; “Toxic” in the data set with Mus musculus [16]; “Non-toxic” with Mus musculus [17].

In the case of `Cc1cccc(C)c1NC(=O)CCN.Cl`, the Activity entry in the data set with Mus musculus [1] is “Non-toxic”; with Mus musculus [2], “Non-toxic”; in the data set on Mus musculus [3], “Non-toxic”; in the data set with Mus musculus [4] it was “Non-toxic”; in the data set on Canis familiaris [7], 5%; with Canis familiaris [8], 120 bpm. The Activity in the data set on Canis familiaris [9] is 85 mmHg; in the data set with Canis familiaris [10], 0.23 mmol/kg; in the data set on Canis familiaris [18] it was “Non-toxic”. In the data set on Mus musculus [5], the median effective dose (ED50) came to 560 µmol/kg. In addition, the “Ratio ED50” value in the data set with Mus musculus [6] is on record as 0.5.

For `CCN(C(=O)CC(C)N)c1c(C)cccc1C.O.O=C(O)C(O)C(O)C(=O)O` (centres undefined), the Activity result in the data set with Mus musculus [1] and in the data set on Mus musculus [2] was “Toxic” throughout.

As for `Cc1cccc(C)c1NC(=O)C(C)N` (centres undefined) [TOCAINIDE], the Activity result with Mus musculus [2] is given as “Non-toxic”; in the data set on Mus musculus [3] it was “Non-toxic”; with Mus musculus [4], “Non-toxic”; with Canis familiaris [7] it was 2%; in the data set with Canis familiaris [8], 148 bpm; in the data set with Canis familiaris [9], 108 mmHg. Besides, the Activity is 0.32 mmol/kg in the data set on Canis familiaris [10] and 0.3 mmol/kg in the data set on Canis familiaris [19]. Moreover, the median effective dose (ED50) with Mus musculus [5] is 1300 µmol/kg. The “Ratio ED50” value in the data set on Mus musculus [6] turned out to be 0.2.

Take `CCc1cccc(C)c1NC(=O)CC(C)N.Cl` (centres undefined): the Activity result in the data set with Mus musculus [1], with Mus musculus [2], in the data set on Mus musculus [3] and with Mus musculus [4] was “Non-toxic” in each case. Moreover, the ED50 in the data set on Mus musculus [5] came out at 540 µmol/kg. Besides, the “Ratio ED50” value with Mus musculus [6] is given as 0.5.

`Cc1cccc(C)c1NC(=O)CC(C)N.Cl` (centres undefined): the Activity entry with Mus musculus [1] was “Non-toxic”; with Mus musculus [2], “Non-toxic”; in the data set with Mus musculus [3] it was “Non-toxic”; with Mus musculus [4], “Non-toxic”; in the data set on Canis familiaris [7], 0%; with Canis familiaris [8] it was 148 bpm. The Activity came to 97 mmHg with Canis familiaris [9], 0.1 mmol/kg in the data set on Canis familiaris [10] and 0.33 mmol/kg with Canis familiaris [19]. Moreover, in the data set on Mus musculus [5], the median effective dose (ED50) is 460 µmol/kg. In the data set on Mus musculus [6], the “Ratio ED50” value was found to be 0.6. Moreover, the bioavailability in [20] was more than 90%.

On to `Cc1cccc(C)c1NC(=O)CC(C)(C)N.Cl`, for which the Activity result was “Non-toxic” with Mus musculus [1]; “Non-toxic” in the data set with Mus musculus [2]; “Non-toxic” with Mus musculus [3]; “Non-toxic” with Mus musculus [4]; 39% with Canis familiaris [7]; 138 bpm with Canis familiaris [8]. Also, the Activity was 95 mmHg with Canis familiaris [9], 0.04 mmol/kg with Canis familiaris [10] and 0.17 mmol/kg with Canis familiaris [21]. Also, the 50% effective dose (ED50) with Mus musculus [5] is 250 µmol/kg. For the same molecule, the “Ratio ED50” value in the data set on Mus musculus [6] is 1.

Regarding `CCC(N)CC(=O)Nc1c(C)cccc1C.Cl` (centres undefined), the Activity result in the data set with Mus musculus [1], in the data set with Mus musculus [2], in the data set with Mus musculus [3] and in the data set with Mus musculus [4] was “Non-toxic” throughout. Further, in the data set with Mus musculus [5], the ED50 amounted to 380 µmol/kg. Moreover, in the data set with Mus musculus [6], the “Ratio ED50” value is recorded as 0.7.

In the case of `Cc1cccc(C)c1N(C)C(=O)CC(C)N.O.O=C(O)C(O)C(O)C(=O)O` (centres undefined), the Activity result is listed as “Toxic” with Mus musculus [1], “Non-toxic” in the data set on Mus musculus [3] and “Non-toxic” with Mus musculus [4].

Take `CCN(CC)CC(=O)Nc1c(C)cccc1C` [LIDOCAINE]: in the data set on Mus musculus [15], the outcome was Active. For the same molecule, the Activity result is recorded as “Toxic” with Mus musculus [1]; “Toxic” in the data set with Mus musculus [2]; “Toxic” in the data set on Mus musculus [3]; “Non-toxic” in the data set on Mus musculus [4]; 4% in the data set with Canis familiaris [7]; 133 bpm with Canis familiaris [8]. Further, the Activity in the data set on Canis familiaris [9] was determined as 101 mmHg; in the data set with Canis familiaris [10] it was 0.21 mmol/kg; in the data set with Canis familiaris [19], 0.27 mmol/kg. Besides, the ED50 in the data set on Mus musculus [5] was determined as 260 µmol/kg. In the data set with Mus musculus [6], the “Ratio ED50” value was found to be 1.
